Reference: PubChem BioAssay AID493082 (Broad Institute, 2011)
Inconclusive results are not listed. The source made the active and inactive calls.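 Rule for the calls: active = compounds whose fitted half-maximal growth inhibition concentration is at most ten times the top valid dose; inconclusive = flat curve with 30 to 70% inhibition, or poor fit; inactive = the rest.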

Tested on: not listed separately
Experiment: growth inhibition of drug-resistant Candida albicans, dose response, Alamar Blue, 48 h, dry powder (AID 493082)
Conditions: C. albicans CaCi-8 + fluconazole, Alamar Blue growth, 48 h; at 26 µM (top of the series)
Procedure, shortened: (§1)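 system = C. albicans CaCi-8, fluconazole-resistant clinical isolate | buffer or medium = RPMI 1640 defined medium, MOPS, glucose, uridine | probe or stimulus = fluconazole co-treatment at 8 µg/mL alongside compound | schedule = 48 h static 37 °C compound exposure, 2 h Alamar Blue | detection = Alamar Blue fluorescence, Ex 544/Em 590 nm | read-out = fungal growth or viability, lower signal indicating inhibition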

| SMILES | activity change, negative = inhibition |
| --- | --- |
| CCN(CC)C(=O)Cn1c2ccc(F)cc2c2nc3n(c(=O)c21)CCS3 | 24.6% (inactive) |
| O=C(Cn1c2ccc(F)cc2c2nc3n(c(=O)c21)CCS3)N1CCCCCC1 | 3.17% (inactive) |
| O=C(Cn1c2ccc(F)cc2c2nc3n(c(=O)c21)CCS3)N1CCCCC1 | 12.2% (inactive) |
| O=C(Cn1c2ccccc2c2ccncc21)N1CCCCC1 | -24.1% (inactive) |
| O=C(Cn1nc(-c2ccccc2)c2ccccc21)OC1CCC1 | -21.3% (inactive) |
| CCCCn1nc(-c2ccccc2)c2ccccc21 | 19.1% (inactive) |
| COC(=O)Cn1nc(-c2ccccc2)c2ccc(C(F)(F)F)cc21 | -34.9% (inactive) |
| COC(=O)Cn1nc(-c2ccccc2)c2cccc(C(F)(F)F)c21 | -12% (inactive) |
| O=C(O)Cn1nc(-c2ccccc2)c2ccccc21 | -8.51% (inactive) |
| O=C1OCCC1n1nc(-c2ccccc2)c2ccccc21 (centres undefined) | -19.7% (inactive) |
| COC(=O)C(C)(C)n1nc(-c2ccccc2)c2ccccc21 | -6.76% (inactive) |

Tested on: C. albicans CaCi-8 + fluconazole, Alamar Blue growth, 48 h
Experiment: as above
Conditions: not given
Procedure, shortened: as §1

| SMILES | AC50 [µM] |
| --- | --- |
| COC(=O)Cn1nc(I)c2ccccc21 | 18.8 |
| O=C(Cn1c2ccccc2c2nc3n(c(=O)c21)CCS3)N1CCCCC1 | 4.91 |
| COC(=O)Cn1c(-c2ccccc2)nc2ccccc21 | 16.7 |
| COC(=O)Cn1nc(-c2ccc(C#N)cc2)c2ccccc21 | 20 |
| O=C(Cn1c2ccc(F)cc2c2nc3n(c(=O)c21)CCS3)N1CCCC1 | 0.907 |
| O=C(Cn1c2ccccc2c2nc3n(c(=O)c21)CCS3)N1CCCC1 | 3.83 |
| COC(=O)Cn1nc(-c2cccc(F)c2)c2ccccc21 | 14 |
| CC1CCN(C(=O)Cn2c3ccccc3c3nc4n(c(=O)c32)CCS4)CC1 | 2.06 |
| CCN(CC)C(=O)Cn1c2ccccc2c2nc3n(c(=O)c21)CCS3 | 10 |
| COC(=O)Cn1nc(-c2ccc(F)cc2)c2ccccc21 | 16.1 |
| O=C(Cn1c2ccccc2c2nc3n(c(=O)c21)CCS3)N1CCOCC1 | 7.67 |
| COC(=O)Cn1nc(-c2ccccc2C)c2ccccc21 | 8.07 |
| COC(=O)Cn1nc(-c2ccccc2)c2ccccc21 | 2.33 |
